Source: ChEMBL document CHEMBL1938334, “Quinoline tricyclic derivatives. Design, synthesis and evaluation of the antiviral activity of three new classes of RNA-dependent RNA polymerase inhibitors” (Bioorg Med Chem, 2011)

Assays:
[1] = tested on: CCRF-CEM; assay: Cytotoxicity against human CCRF-CEM cells after 96 hrs by MTT assay; assay type: functional
Procedure, shortened: (§1)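 Cells were seeded at 1×10^5 cells/mL: leukaemia/lymphoma lines in RPMI-1640, solid tumour and fibroblast lines in specific media, all with 10% FCS. Serial compound dilutions were applied for 96 h at 37 °C, 5% CO2, under conditions allowing controls at least three rounds of multiplication. Viability was read by MTT. CC50 by linear regression. Mean of three determinations.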

[2] = tested on: CCRF-SB; assay: Cytotoxicity against human CCRF-SB cells after 96 hrs by MTT assay; assay type: functional; procedure, shortened: as §1
[3] = tested on: SK-MEL-28; assay: Cytotoxicity against human SK-MEL-28 cells after 96 hrs by MTT assay; assay type: functional; conditions: SK-MEL-28, 96 h; procedure, shortened: as §1
[4] = tested on: MCF7; assay: Cytotoxicity against human MCF7 cells after 96 hrs by MTT assay; assay type: functional; conditions: MCF7, 96 h; procedure, shortened: as §1
[5] = tested on: SK-MES-1; assay: Cytotoxicity against human SKMES1 cells after 96 hrs by MTT assay; assay type: functional; conditions: SK-MES-1, 96 h; procedure, shortened: as §1
[6] = tested on: HepG2; assay: Cytotoxicity against human HepG2 cells after 96 hrs by MTT assay; assay type: functional; conditions: HepG2, 96 h; procedure, shortened: as §1
[7] = tested on: DU-145; assay: Cytotoxicity against human DU145 cells after 96 hrs by MTT assay; assay type: functional; conditions: DU-145, 96 h; procedure, shortened: as §1
[8] = Cytotoxicity against human CRL7065 cells after 96 hrs by MTT assay; assay type: cell-based, CRL-7065
Procedure, shortened: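 Foreskin fibroblasts seeded at 1×10^5 cells/mL in specific medium with 10% FCS and antibiotics; serial compound dilutions, 37 °C, 5% CO2, 96 h, under conditions allowing untreated controls at least three rounds of multiplication. MTT read-out; concentration reducing proliferation by 50% by linear regression versus untreated controls; three independent determinations.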

[9] = Cytotoxicity against human MT4 cells after 96 hrs by MTT assay; assay type: cell-based
Procedure, shortened: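 Exponentially growing MT-4 cells seeded at 1×10^5 cells/mL in RPMI-1640 with 10% FBS, penicillin and streptomycin. Incubated with serial compound dilutions at 37 °C, 5% CO2 for 96 h; viability by MTT. CC50 by linear regression relative to untreated controls; mean of three independent determinations.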

[10] = tested on: Human immunodeficiency virus 1; assay: Antiviral activity against HIV1 3B infected in human MT4 cells assessed as inhibition of virus-induced cytopathogenicity after 4 days by MTT assay; assay type: functional, organism-based; conditions: Human immunodeficiency virus 1, 3B, MT4, 96 h
Procedure, shortened: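 MT-4 cells (1×10^4 per well) were infected with HIV-1 IIIB at 100 CCID50, m.o.i. 0.01, together with serial compound dilutions. Viability was read by MTT after 4 days at 37 °C. EC50 was taken by linear regression versus untreated controls. Mean of three determinations.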

[11] = Cytotoxicity against MDBK cells after 48 to 96 hrs by MTT assay; assay type: cell-based, Bos taurus; conditions: cattle
Procedure, shortened: (§2)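 MDBK seeded at 6×10^5 and BHK at 1×10^6 cells/mL in MEM-Earle's with L-glutamine, 1 mM pyruvate, kanamycin, plus 10% horse serum (MDBK) or 10% FBS (BHK). Cells were grown at 37 °C, 5% CO2 with serial compound dilutions (DMSO stocks diluted in medium). Viability by MTT after 48–96 h. CC50 was taken by linear regression versus untreated controls; three independent determinations.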

[12] = Antiviral activity against Bovine viral diarrhea virus 1-NADL infected in MDBK cells assessed as inhibition of virus-induced cytopathogenicity after 3 to 4 days by MTT assay; assay type: functional, cell-based; conditions: Bovine viral diarrhea virus isolates and strains
Procedure, shortened: (§3)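 Host cells were seeded in 96-well plates at 3×10^4 cells/well (MDBK) or 5×10^4 cells/well (BHK-21) and grown to confluent monolayers overnight. They were infected at m.o.i. 0.01 in maintenance MEM with 0.5% inactivated FBS. Serial compound dilutions were added after 1 h. Viability was read by MTT after 3–4 days at 37 °C. EC50 was taken by linear regression against untreated controls. Mean of three determinations.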

[13] = Cytotoxicity against BHK21 cells after 48 to 96 hrs by MTT assay; assay type: cell-based, Mesocricetus auratus, BHK-21; conditions: hamster; procedure, shortened: as §2
[14] = tested on: Yellow fever virus; assay: Antiviral activity against Yellow fever virus 17D Stamaril Pasteur J07B01 infected in hamster BHK21 cells assessed as inhibition of virus-induced cytopathogenicity after 3 to 4 days by MTT assay; assay type: functional, cell-based; conditions: Stamaril Pasteur J07B01, BHK-21; procedure, shortened: as §3
[15] = tested on: Reovirus sp.; assay: Antiviral activity against Reovirus type-1 3651 infected in hamster BHK21 cells assessed as inhibition of virus-induced cytopathogenicity after 3 to 4 days by MTT assay; assay type: functional, organism-based; conditions: Reovirus sp., 3651, BHK-21; procedure, shortened: as §3
[16] = Cytotoxicity against african green monkey Vero 76 cells after 48 to 96 hrs by crystal violet staining; assay type: cell-based; conditions: chlorocebus sabaeus
Procedure, shortened: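 Vero-76 cells were seeded at 4×10^5 cells/mL in D-MEM with L-glutamine, kanamycin and 10% FBS, then exposed to serial compound dilutions at 37 °C, 5% CO2 for 48–96 h. Viability was read by crystal violet staining. 50% cytotoxic concentration by linear regression relative to untreated controls; mean of three independent determinations.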

[17] = tested on: Coxsackievirus B5; assay: Antiviral activity against Human coxsackievirus B5 Ohio-1 infected in african green monkey Vero 76 cells assessed as reduction of virus-induced plaque formation after 3 days using crystal violet staining; assay type: functional, organism-based; conditions: Enterovirus B, Ohio-1, Vero, 72 h
[18] = tested on: Poliovirus 1; assay: Antiviral activity against Human poliovirus 1 strain Sabin Chat infected in african green monkey Vero 76 cells assessed as virus-induced reduction of plaque formation after 2 days using crystal violet staining; assay type: functional, cell-based; conditions: Enterovirus C, 48 h
[19] = tested on: Human orthopneumovirus; assay: Antiviral activity against Human respiratory syncytial virus A2 infected in african green monkey Vero 76 cells assessed as reduction of virus-induced plaque formation after 5 days using crystal violet staining; assay type: functional, organism-based; conditions: 120 h
[20] = tested on: Vesicular stomatitis Indiana virus; assay: Antiviral activity against clinical isolate Vesicular stomatitis Indiana virus infected in african green monkey Vero 76 cells assessed as reduction of virus-induced plaque formation after 2 days using crystal violet staining; assay type: functional, organism-based; conditions: 48 h
[21] = Antiviral activity against Vaccinia virus Lister Elstree infected in african green monkey Vero 76 cells assessed as reduction of virus-induced plaque formation after 3 days using crystal violet staining; assay type: functional, cell-based; conditions: 72 h
[22] = tested on: Human alphaherpesvirus 1; assay: Antiviral activity against Human herpesvirus 1 strain KOS infected in african green monkey Vero 76 cells assessed as reduction of virus-induced plaque formation after 3 days using crystal violet staining; assay type: functional, organism-based; conditions: Human alphaherpesvirus 1, KOS, 72 h
[23] = Cytotoxicity against human GS4.1 cells; assay type: cell-based
Procedure, shortened: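 Huh-7 cells carrying HCV genotype 1b subgenomic replicon, grown in D-MEM/10% FBS with 0.5 mg/mL G418. Seeded at 7.5×10^3 cells/well with two-fold serial dilutions (top 75 μM), incubated 72 h at 37 °C. Viability by MTS-type Cell Titer 96 Aqueous One reagent; CC50 from % cytotoxicity versus concentration curves.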

[24] = tested on: Hepatitis C virus; assay: Antiviral activity against HCV1b infected in human GS4.1 cells assessed as inhibition of virus-induced cytopathogenicity by measuring viral NS4A protein level after 72 hrs by ELISA; assay type: functional, organism-based, Hepacivirus hominis; conditions: genotype 1b
Procedure, shortened: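 GS4.1 cells are Huh-7 cells carrying a genotype 1b subgenomic replicon, kept in 0.5 mg/mL G418. They were seeded at 7.5×10^3 cells/well with two-fold serial dilutions of compound (top 75 μM) and incubated 72 h at 37 °C. Huh-7 cells without the replicon served as negative control. NS4A was measured by cell ELISA with anti-NS4A mAb A-236, peroxidase and o-phenylenediamine, A492. EC50 came from four-parameter sigmoidal fit.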

[25] = Inhibition of Bovine viral diarrhea virus 1-NADL recombinant NS5B Cdelta 21 RNA dependent RNA polymerase expressed in Escherichia coli (DE3) using GTP as substrate preincubated for 30 mins before substrate addition measured after 120 mins by fluorescence assay
[26] = Inhibition of HCV1b BK 6xHis-tagged recombinant NS5B Cdelta 21 RNA dependent RNA polymerase expressed in Escherichia coli (DE3) using GTP as substrate preincubated for 30 mins before substrate addition measured after 120 mins by fluorescence assay; design: species or system Hepatitis C virus (isolate BK)
Procedure, shortened: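 His-tagged NS5B (BVDV C-terminal Δ24; HCV1b Δ21) from E. coli Rosetta 2(DE3)pLysS, Ni-NTA purified, 500–600 ng per 20 μL. The template was poly(rC) 10 μg/mL and the primer oligo(rG)12 0.1 μg/mL, with GTP 80 μM. Buffer: 20 mM Tris pH 7.0, 0.5 mM MnCl2 or 5 mM MgCl2, 5% DMSO. Enzyme/drug 30 min at RT, then GTP added; 120 min at 37 °C (BVDV) or 25 °C (HCV). Read-out was dsRNA dye fluorescence (ex 480/em 520). IC50 from dose–response fits.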

[27] = tested on: WIL2-NS; assay: Cytotoxicity against human WIL2-NS cells after 96 hrs by MTT assay; assay type: functional; procedure, shortened: as §1
[28] = Cytotoxicity against human MRC5 cells after 96 hrs by MTT assay; assay type: cell-based; procedure, shortened: as §1

Compound | CC50 [1] [µM] | CC50 [2] [µM] | CC50 [3] [µM] | CC50 [4] [µM] | CC50 [5] [µM] | CC50 [6] [µM] | CC50 at 96 h [9] [µM] | EC50 [10] [µM] | CC50 [11] [µM] | EC50 [12] [µM] | CC50 [13] [µM] | EC50 [14] [µM] | EC50 [15] [µM] | CC50 [16] [µM] | EC50 [17] [µM] | EC50 [18] [µM] | EC50 [19] [µM] | EC50 [20] [µM] | EC50 [21] [µM] | EC50 [22] [µM] | also measured
O=c1[nH]c2cc3cccnc3c(Cl)c2nc1-c1ccccc1 | 16 | 19 | 5.6 | 7.6 | 8 | 8 | 22 | > 22 | > 100 | 11 | > 100 | > 100 | > 100 | > 100 | > 100 | > 100 | 12 | > 100 | > 100 | > 100 | CC50 [7]: 7.4 µM; CC50 at 96 h [8]: 16 µM; CC50 [23]: 11 µM; EC50 [24]: > 11 µM; IC50 [25]: 1 µM; IC50 [26]: > 10 µM
CC[C@@]1(O)C(=O)OCc2c1cc1n(c2=O)Cc2cc3ccccc3nc2-1 [CAMPTOTHECIN] | 0.003 | 0.004 | 0.07 | 0.02 | 0.03 | 0.02 |  |  |  |  |  |  |  |  |  |  |  |  |  |  | CC50 [27]: 0.005 µM; CC50 [7]: 0.015 µM; CC50 at 96 h [28]: 0.2 µM; CC50 at 96 h [8]: 0.3 µM
O=c1[nH]c2cc3cccnc3c(Cl)c2nc1Cc1ccccc1 | 19 | 25 | > 100 | > 100 | > 100 | 72 | 15 | > 15 | > 100 | 2.6 | > 100 | > 100 | > 100 | 88 | > 88 | > 88 | > 88 | > 88 | > 88 | > 88 | CC50 [27]: 33 µM; CC50 [7]: ≥ 100 µM; CC50 at 96 h [8]: > 100 µM; CC50 [23]: 65 µM; EC50 [24]: > 65 µM; IC50 [25]: 1.2 µM; IC50 [26]: > 10 µM
O=c1[nH]c2c(Cl)c3ncccc3cc2nc1-c1ccccc1 |  |  |  |  |  |  | 61 | > 61 | > 100 | 5 | > 100 | > 100 | 100 | > 100 | > 100 | > 100 | > 100 | 100 | 39 | > 100 | 
Clc1ccc(-c2nc3cc4cccnc4cc3[nH]2)cc1Cl |  |  |  |  |  |  | > 100 | > 100 | > 100 | > 100 | > 100 | > 100 | > 100 | > 100 | > 100 | > 100 | > 100 | > 100 | > 100 | > 100 | 
